ChEMBL document CHEMBL4513216, “Probing the Open Global Health Chemical Diversity Library for Multistage-Active Starting Points for Next-Generation Antimalarials” (ACS Infect Dis, 2020)

Assay: Toxicity liver stage against HepG2, at 10uM
Format: cell-based
Set-up: test concentration 10 uM, cell line HepG2-A16-CD81EGFP
Details: human, HepG2-A16-CD81EGFP cells; read-out: INHIBITION
Method in brief: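 Uninfected HepG2-A16-CD81EGFP cells, 3 × 10^3 per well, 1536-well, plated on prespotted compound at 10 μM final, parasite-free screening media added to match infected plates; puromycin 10 μM positive, DMSO 0.5% negative; run in parallel with 48 h PbLuc assay at 37 °C, 5% CO2; viability by CellTiter-Glo luminescence, normalized to controls.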

| SMILES | cytotoxicity at 10 µM [%] |
| --- | --- |
| CCN1CCN(C)C2(CCN(Cc3ccc(C)o3)CC2)C1=O | -7.1 |
| CCCNC(=O)NC(=O)CNC(C)(C)c1ccc2c(c1)OCCO2 | -14.7 |
| O=c1oc(-c2ccc(F)cc2)nn1CN1CCN(C2CCCC2)CC1 | -1.78 |
| CN(CC(=O)NCCc1ccccn1)C(=O)c1cccs1 | 2.26 |
| CCOCCN1CCN(C=C2NN=C(c3occc3C)O2)CC1CC (stereo unspecified) | -50.3 |
| CC1=NOC2(CCN(Cc3c[nH]c4ccccc34)CC2)C1 | 4.54 |
| Cn1cccc1CN1CCc2ncnc(-c3cccnc3)c2CC1 | 9.03 |
| CCC1CN(C)c2ccccc2CN1CCn1cncn1 (stereo unspecified) | 9.4 |
| CN1CC=C(c2noc(CCC(=O)N3CCCC3)n2)CC1 | 4.87 |
| CCOCC(=O)NC1(c2cccc(Br)c2)CC1 | -11.3 |
| O=C(c1cccs1)N1CC(Oc2ccccc2Cl)C1 | 6.89 |
| CCN1CCN(C[C@@H]2CN(c3ncccc3F)C[C@@H]2CO)CC1 | -6.45 |
| CC(C)c1cc(CN(C)C(=O)CN2CCC(C(N)=O)CC2)no1 | -0.0154 |
| Cc1nc2oc(C(=O)N3CCCC3)c(N)c2c2c1CCCC2 | -6.95 |
| CC(=O)N1CC2(CCN(C(=O)N(C)C)CC2)c2cc(C)ccc21 | 7.7 |
| O=C(c1cnccn1)N1C[C@@H]2OCC(=O)N(CC3CCCCC3)[C@@H]2C1 | -4.97 |
| CN(Cc1cccc(OC(F)F)c1)Cc1nc2c(cnn2C)c(=O)[nH]1 | -0.438 |
| COc1ccc(CNC(C)c2ccccc2Cl)c(OC)c1OC (stereo unspecified) | 8.01 |
| CN(C)[C@H]1CCCCN(C(=O)CCc2csc(N)n2)C1 | -7.59 |
| COCC(=O)N1CCN(C)c2ncccc2C1 | -3.1 |
| N#Cc1cc2c(nc1SCc1cc(O)nc(O)n1)CCCCC2 | 4.97 |
| Cc1ccc(-n2cc3[nH]c(=O)[nH]n3c2=O)cc1 | 1.22 |
| Cn1cc(C(=O)CC2CCCN2C(=O)c2ccncc2F)cn1 (stereo unspecified) | 0.555 |

| SMILES | cytotoxicity at 10 µM [%] |
| --- | --- |
| Cc1cc2c(=O)n(CCSc3ncn[nH]3)cnc2s1 | 8.87 |
| CC(Cn1cncc1-c1cnn(Cc2ccccc2)c1)N1CCCCC1 (stereo unspecified) | 6.58 |
| Cc1nc(=O)c(CC(=O)N2C[C@@H]3CC[C@H]2CN(C(=O)N(C)C)C3)c(C)[nH]1 | 7.6 |
| C=C(C)COc1ccccc1CN1CCC(C(=O)NCC)C1 (stereo unspecified) | 11.6 |
| CCCN1CCC(Cc2nc(CN3CCN(C)CC3)no2)CC1 | 1.25 |
| Cn1ccnc1CN1CCCN(C(=O)c2ccc3[nH]nnc3c2)CC1 | -8.53 |
| CCCOC1CCCN(C(=O)c2csc(S(N)(=O)=O)c2)C1 (stereo unspecified) | -5.45 |
| CSCCC(CO)NC(=O)c1sc(-c2ccccc2Cl)nc1C (stereo unspecified) | 1.11 |
| O=C(c1ccco1)N1C[C@@H]2CCN(c3cccnc3)C[C@@H]2C1 | -68.3 |
| Cc1cc(CNC(=O)CCCN2CCCCC2)n(C)n1 | -10.3 |
| O=C(COc1ccc2c(c1)OCO2)NCc1ccco1 | 3.22 |
| COc1ccc(CCNC(=O)NCc2cccc(C(N)=O)c2)cc1OC | 11.8 |
| COC(=O)COc1c(F)cc(Br)cc1C(C)=O | 2.63 |
| c1ccc(OCc2noc(CN3CCC(N4CCSCC4)CC3)n2)cc1 | -6.95 |
| COc1cc(C(=O)NC(C)C)nc2c(C)cc(F)cc12 | 2.43 |
| Cc1csc(NC(=O)CN2CCC(c3ccnn3CCO)CC2)n1 | 5.03 |
| COCc1cc(CNC(=O)c2cc(NC(C)=O)ccc2Cl)n[nH]1 | 5.3 |
| Cc1csc(N2CCN(C(=O)CCC(=O)c3ccc(C)s3)CC2)n1 | -3.09 |
| COCC1CC2(CCN(Cc3cccnc3)CC2)CN1c1ncccn1 (stereo unspecified) | 3.71 |
| CN(C)C(=O)CO[C@@H]1CC[C@H]2[C@H]1OCCN2c1ncccn1 | -6.96 |
| NC(=O)CN1CCC(C(=O)NCc2nc(-c3ccc(F)cc3)cs2)CC1 | -5.79 |
| c1cnc(N2C[C@H]3CC[C@@H](C2)N(Cc2ccsc2)C3)nc1 | 1.2 |
| COC[C@]1(O)CCN(C(=O)c2cccc(CN(C)C)c2)CC1(C)C | 3.26 |

| SMILES | cytotoxicity at 10 µM [%] |
| --- | --- |
| Cc1ncsc1CN1Cc2cnn(C)c2C(COCC2CC2)C1 (stereo unspecified) | 3.04 |
| Cc1nc(CSCCC(=O)NCCNC(=O)OC(C)(C)C)cs1 | -2.3 |
| O=C1NCC2CN(Cc3ccccc3OCc3ccccn3)CCN12 (stereo unspecified) | -1.36 |
| CCN(CC)C1CCN(C(=O)NCc2cccc(NC(C)=O)c2)C1 (stereo unspecified) | 4.55 |
| O=S(=O)(c1ccc(N2CCCCC2)c2nonc12)N1CCCCC1 | 6.74 |
| COc1ccc2c(ccn2CC(=O)Nc2n[nH]c(C(C)C)n2)c1 | -6.72 |
| c1ccc2sc(CN3CCOC(Cn4cccn4)C3)nc2c1 (stereo unspecified) | -10.2 |
| Cc1nc2c(c(N3CCC4(CCCNC4=O)C3)n1)CCC2 (stereo unspecified) | -12.8 |
| CN(C)C(=O)N1CC2(CCOCC2)c2cc(NS(=O)(=O)C3CC3)ccc21 | -7.15 |
| COCCN(C)CC(=O)N1C[C@@H](NC(C)=O)[C@H](c2ccc(OC)cc2)C1 | 1.45 |
| CCOc1cccc(NS(=O)(=O)c2cc(C(=O)O)cs2)c1 | -4.41 |
| CC(C)c1cc(N2CC[C@H](F)C2)n2nccc2n1 | -2.56 |
| CCN(Cc1nonc1C)C(=O)c1cc(C(F)(F)F)nn1C | 2.06 |
| CCCNC(c1cccnc1)c1ccc(F)cc1F (stereo unspecified) | -2 |
| CC(Cn1cccn1)NC(=O)N(C)Cc1cnn(C)c1 (stereo unspecified) | -5.17 |
| CCS(=O)(=O)N1Cc2c(Cn3ccnc3)nn(C)c2C1 | -2.85 |
| Cc1ccc(S(=O)(=O)NCCc2cccnc2)cc1C | 0.645 |
| N#Cc1nccnc1NC1CCN(c2ccccc2OC(F)F)C1 (stereo unspecified) | 12.8 |
| CCOc1ncc(NC(=O)c2ccco2)c(OCC)n1 | -1.76 |
| COCC1CCCCN1C(=O)c1cc(Cn2ccc3ccccc32)[nH]n1 (stereo unspecified) | -3.54 |
| Cc1nc(C)n(CC2CN(c3ccc(C#N)cn3)CCO2)n1 (stereo unspecified) | -10.5 |
| CN(C)CCn1c(=O)oc2ccc(NC(=O)C3CCCO3)cc21 (stereo unspecified) | 0.743 |
| Cc1ccc(NCCCc2c(C)noc2C)nn1 | 8.12 |

| SMILES | cytotoxicity at 10 µM [%] |
| --- | --- |
| CC(C)Cn1ncc2cc(C(=O)N(C)Cc3cccc(O)c3)cnc21 | -4.67 |
| O=C(c1ccc[nH]1)N1C[C@H]2CN(Cc3cccc(F)c3)C(=O)[C@H]2C1 | 3.99 |
| Cc1cnn(C2CN(CC(=O)NCC(C)C)C2)c1 | -1.33 |
| COc1cc(F)ccc1CC(=O)N1CC[C@H]2C(=O)NCCO[C@H]2C1 | -108 |
| CC(=O)c1ccc(C(=O)NCc2cccnc2N2CCCC(O)C2)s1 (stereo unspecified) | -0.147 |
| COc1cccc(OC)c1C(=O)N1CC(=O)N(C2CCC2)CC(O)C1 (stereo unspecified) | -5.59 |
| OCCc1ncnn1Cc1cccc(Cl)c1 | 18.2 |
| Cc1cc(C)nc(CN(C)C(=O)c2cccc(CCC(C)(C)O)c2)c1 | -3.25 |
| COc1ccc(CNC(C)c2cn[nH]c2C)cc1 (stereo unspecified) | 6.1 |
| O=C1NCC2(CCCN(Cc3ccccc3OCCO)C2)O1 (stereo unspecified) | -39.2 |
| COc1ccc2c(CN3CCN(Cc4cccc(F)c4)CC3)n[nH]c2c1 | -1.86 |
| Nc1cc(C(=O)N2C[C@@H]3CC[C@H]2CN(Cc2cccnc2)C3)ccn1 | 0.624 |
| Oc1cc(-c2ccccn2)nc(C2CCN(Cc3ccncc3)CC2)n1 | -7.56 |
| Cc1ccc([C@]2(O)CC[C@H]3CN(Cc4cccnc4)C[C@H]32)nc1 | -12.6 |
| CS(=O)(=O)N1CCOCC2(CN(Cc3ccco3)CCO2)C1 (stereo unspecified) | -5.04 |
| CN(C)C(=O)Cc1nc(CN2CCCCC2Cn2cncn2)cs1 (stereo unspecified) | -0.868 |
| Cc1nc(COC[C@@H]2CC[C@H]3NCC[C@H]3O2)cs1 | -3.15 |
| Cc1ccc(F)c2c1CCCN2CC(=O)NC1CCS(=O)(=O)C1 (stereo unspecified) | -11.9 |
| Cc1nc(C2CCN(S(C)(=O)=O)CC2)nc2c1CCC(=O)N2CC(C)C | 3.44 |
| CC(NCc1ccc(F)cc1)c1ccc(OCC(=O)NC2CC2)cc1 (stereo unspecified) | 3.99 |
| Cc1nc(C2CCCN2CCC(=O)N2CCc3ccccc32)no1 (stereo unspecified) | -1.07 |
| CN(CC(=O)N1CCC(C(O)c2ccccc2)CC1)c1cnccn1 (stereo unspecified) | -2.9 |
| Cc1cc(N2CCC(C(=O)O)(n3ccc(C(C)C)n3)CC2)nc(N)n1 | 0.445 |

| SMILES | cytotoxicity at 10 µM [%] |
| --- | --- |
| O=C(CS(=O)(=O)Cc1cc(Cl)c2c(c1)OCCCO2)NCC1CC1 | 1.07 |
| Cn1ccnc(Sc2cccc(C#N)c2)c1=O | 4.64 |
| Cc1nc(Nc2ncccn2)cc(C2CCCN2Cc2ncc[nH]2)n1 (stereo unspecified) | -15.3 |
| Cc1cccnc1NC(=O)c1ccc(-n2cncn2)nn1 | -1.52 |
| CC(Cc1c(F)cccc1F)NC(=O)Nc1cnn(CC(N)=O)c1 (stereo unspecified) | -2.96 |
| COc1cc(N2C[C@H]3CC[C@@H](C2)N(CC2CCC2)C3=O)ncn1 | -1.15 |
| CCc1nnsc1C(=O)NCC1CN(CC(C)C)CCO1 (stereo unspecified) | 0.537 |
| Cc1ccc2c(c1)C(NC(=O)N(C)C)CC21CCN(C)CC1 (stereo unspecified) | 10.4 |
| Cc1occc1CN(C)Cc1nc2c(cnn2C)c(=O)[nH]1 | 2.11 |
| CC(C)C(C(=O)NC1CCOCC1)n1cnc2cc(F)c(F)cc21 (stereo unspecified) | -2.75 |
| Cc1cc(C)cc(CNCCS(=O)(=O)N2CCOCC2)c1 | 1.05 |
| c1cnc(-c2noc(C3CN(Cc4ccc5c(c4)CCO5)C3)n2)nc1 | 0.488 |
| Cc1cc(C[C@@H]2CCC[C@H]2NCc2cc(F)ccc2F)on1 | -5.72 |
| O=C1NC[C@@]2(C(=O)O)CN(Cc3cccc(OC4CCCC4)c3)C[C@@H]12 | -2.34 |
| O=C1OCC(CO)N1Cc1cccc(Cl)c1F (stereo unspecified) | 0.739 |
| COc1ccc(NC(=O)NC(C)Cn2cccn2)cn1 (stereo unspecified) | -5.72 |
| OC(CNCCn1cccn1)c1ccc(C(F)(F)F)cc1 (stereo unspecified) | -5.4 |
| c1ccn2c(SCC3CN=C(N4CCOCC4)S3)ncc2c1 (stereo unspecified) | 11.8 |
| O=C(NCc1nc[nH]n1)c1cc(COc2cccc(C(F)(F)F)c2)[nH]n1 | -3.26 |
